Assay results taken from article PMC12673082 (Nature Communications, 2025).

Tests used:
rP2X7 = molecular target: T1, rP2X7 (Rattus norvegicus, UniProt Q64663); assay: Whole-cell patch clamp, ATP-evoked current, transfected HEK293; type: cell-based; conditions: HEK293, read-out: inhibition rate
T1 sequence (Q64663 1-595): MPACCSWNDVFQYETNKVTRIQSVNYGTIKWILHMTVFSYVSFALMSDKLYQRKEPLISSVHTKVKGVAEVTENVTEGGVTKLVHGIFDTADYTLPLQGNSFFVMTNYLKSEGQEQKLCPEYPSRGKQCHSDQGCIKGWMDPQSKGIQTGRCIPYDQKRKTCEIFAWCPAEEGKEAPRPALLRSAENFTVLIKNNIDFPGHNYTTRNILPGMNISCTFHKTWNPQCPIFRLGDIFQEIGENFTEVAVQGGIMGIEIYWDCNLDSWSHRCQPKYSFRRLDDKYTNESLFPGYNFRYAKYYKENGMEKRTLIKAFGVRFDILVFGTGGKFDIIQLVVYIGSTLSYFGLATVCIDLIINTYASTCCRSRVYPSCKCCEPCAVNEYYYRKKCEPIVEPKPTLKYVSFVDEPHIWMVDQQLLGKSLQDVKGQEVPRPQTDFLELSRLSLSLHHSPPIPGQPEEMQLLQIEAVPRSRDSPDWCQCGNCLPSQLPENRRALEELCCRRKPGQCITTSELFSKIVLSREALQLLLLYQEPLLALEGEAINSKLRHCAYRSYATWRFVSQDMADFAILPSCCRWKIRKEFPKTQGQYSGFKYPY

pdP2X7 = pdP2X7 (Ailuropoda melanoleuca, UniProt G1M6C4); assay: as above; type: cell-based, giant panda (Ailuropoda melanoleuca)
hP2X1 = hP2X1 (Homo sapiens, UniProt P51575); assay: as above; type: cell-based; conditions: HEK293, read-out: inhibition rate
P2rx7+/+ mice = assay: Murine full-thickness wound infection model; type: in vivo, mouse; conditions: 7.5 mg/ml, 50 μL s.c. twice daily, 7 days, vs control solvent
In short: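 WT C57BL/6J mice (8–10 weeks) were anesthetized, their backs shaved and iodine-disinfected, and a 6 mm punch wound made. 20 μL S. aureus (1×10^7 CFU/ml, saline-washed) was applied to the wound. After 24 h of infection, mice were randomized to test compound (7.5 mg/ml, 50 μL) or vehicle (20% sulfobutylether-β-cyclodextrin in saline), given s.c. around the wound twice daily for 7 days. Wound area was imaged daily and quantified. Data are mean ± SEM.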

pdP2X7 Y295A = assay: Whole-cell patch clamp, pdP2X7 mutant; type: cell-based, giant panda; conditions: pd7Y295A, 30 μM
pdP2X7 F103A = pdP2X7 F103A (Ailuropoda melanoleuca, UniProt G1M6C4, F104A); conditions: pd7 F103A, 10 μM
pdP2X7 M105F [1] = molecular target: T2, pdP2X7 M105F (Ailuropoda melanoleuca, UniProt G1M6C4, M106F); conditions: pd7 M105F, 10 μM
pdP2X7 F95A = pdP2X7 F95A (Ailuropoda melanoleuca, UniProt G1M6C4, F96A); conditions: pd7 F95A, 10 μM
pdP2X7 Y298F = pdP2X7 Y298F (Ailuropoda melanoleuca, UniProt G1M6C4, Y299F); conditions: pd7 Y298F, 10 μM
pdP2X7 P96G = pdP2X7 P96G (Ailuropoda melanoleuca, UniProt G1M6C4, P97G); assay: cell-based
mP2X7 = molecular target: T3, mP2X7 (Mus musculus, UniProt Q9Z1M0); assay: Whole-cell patch clamp, ATP-evoked current, transfected HEK293; type: cell-based; conditions: HEK293, read-out: inhibition rate
T3 sequence (Q9Z1M0 1-595): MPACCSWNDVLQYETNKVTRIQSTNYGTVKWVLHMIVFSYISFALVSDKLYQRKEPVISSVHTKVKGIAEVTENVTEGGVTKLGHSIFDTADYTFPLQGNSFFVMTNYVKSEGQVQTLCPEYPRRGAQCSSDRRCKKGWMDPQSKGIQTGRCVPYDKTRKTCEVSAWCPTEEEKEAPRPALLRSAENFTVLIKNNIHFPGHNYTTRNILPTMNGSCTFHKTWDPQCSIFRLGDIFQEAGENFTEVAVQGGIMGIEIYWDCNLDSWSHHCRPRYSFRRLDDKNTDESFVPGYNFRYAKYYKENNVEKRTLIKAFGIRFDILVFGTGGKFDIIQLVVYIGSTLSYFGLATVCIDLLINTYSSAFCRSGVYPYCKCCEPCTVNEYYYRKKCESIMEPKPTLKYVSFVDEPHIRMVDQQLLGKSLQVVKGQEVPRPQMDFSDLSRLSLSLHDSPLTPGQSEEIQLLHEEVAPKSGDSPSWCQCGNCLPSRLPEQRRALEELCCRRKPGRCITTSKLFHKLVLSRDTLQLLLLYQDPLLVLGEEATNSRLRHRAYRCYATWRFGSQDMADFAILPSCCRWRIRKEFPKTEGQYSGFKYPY

pdP2X7 M105F [2] = molecular target: T2, pdP2X7 M105F; assay: cell-based
pdP2X7 F103W = assay: Whole-cell patch clamp, pdP2X7 mutant; type: cell-based, giant panda; conditions: pd7F103W, 30 μM
mP2X7 Y108F/A312V = mP2X7 Y108F/A312V (Mus musculus, UniProt Q9Z1M0, A312V/Y108F); assay: Whole-cell patch clamp, mP2X7 mutant; type: cell-based; conditions: 1 μM
mP2X7 Y108F/A312V, sequence (Q9Z1M0 whole entry Y108F/A312V): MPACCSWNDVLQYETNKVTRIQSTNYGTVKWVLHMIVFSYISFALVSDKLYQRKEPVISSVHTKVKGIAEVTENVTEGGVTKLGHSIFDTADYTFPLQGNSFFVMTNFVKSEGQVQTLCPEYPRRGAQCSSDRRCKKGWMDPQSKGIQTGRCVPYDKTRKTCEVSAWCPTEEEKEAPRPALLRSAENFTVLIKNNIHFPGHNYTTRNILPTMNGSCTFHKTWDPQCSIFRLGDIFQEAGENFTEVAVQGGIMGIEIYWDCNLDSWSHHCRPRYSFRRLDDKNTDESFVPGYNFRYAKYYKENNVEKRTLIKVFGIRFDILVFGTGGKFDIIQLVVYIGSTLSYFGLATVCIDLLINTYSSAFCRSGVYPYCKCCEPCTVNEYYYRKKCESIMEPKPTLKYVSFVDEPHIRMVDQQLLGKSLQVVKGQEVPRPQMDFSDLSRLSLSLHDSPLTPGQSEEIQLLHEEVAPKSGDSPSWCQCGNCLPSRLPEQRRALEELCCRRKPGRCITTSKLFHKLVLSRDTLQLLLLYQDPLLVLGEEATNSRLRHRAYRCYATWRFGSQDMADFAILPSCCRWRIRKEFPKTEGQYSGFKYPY

pdP2X7, sequence (G1M6C4 2-595): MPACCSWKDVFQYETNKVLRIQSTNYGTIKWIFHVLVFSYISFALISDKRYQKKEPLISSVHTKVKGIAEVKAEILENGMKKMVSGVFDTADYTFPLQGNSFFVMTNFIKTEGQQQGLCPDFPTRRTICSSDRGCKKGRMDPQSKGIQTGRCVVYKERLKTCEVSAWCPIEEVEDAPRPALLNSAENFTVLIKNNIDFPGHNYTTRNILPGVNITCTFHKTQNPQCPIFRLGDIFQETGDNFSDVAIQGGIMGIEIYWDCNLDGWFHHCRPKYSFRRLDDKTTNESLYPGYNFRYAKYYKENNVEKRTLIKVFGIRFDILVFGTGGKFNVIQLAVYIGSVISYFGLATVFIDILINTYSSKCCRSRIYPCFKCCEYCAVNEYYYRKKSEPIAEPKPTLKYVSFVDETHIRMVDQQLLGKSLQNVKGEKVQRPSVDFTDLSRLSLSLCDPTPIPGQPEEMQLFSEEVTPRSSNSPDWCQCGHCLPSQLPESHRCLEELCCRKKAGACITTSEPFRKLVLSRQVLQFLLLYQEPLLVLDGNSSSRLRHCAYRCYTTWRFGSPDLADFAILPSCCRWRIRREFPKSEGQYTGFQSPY
T2 sequence (G1M6C4 2-595 M106F): as the sequence (G1M6C4 2-595) above, with M105F counted along it
pdP2X7 F103A, sequence (G1M6C4 2-595 F104A): as the sequence (G1M6C4 2-595) above, with F103A counted along it
pdP2X7 Y298F, sequence (G1M6C4 2-606 Y299F): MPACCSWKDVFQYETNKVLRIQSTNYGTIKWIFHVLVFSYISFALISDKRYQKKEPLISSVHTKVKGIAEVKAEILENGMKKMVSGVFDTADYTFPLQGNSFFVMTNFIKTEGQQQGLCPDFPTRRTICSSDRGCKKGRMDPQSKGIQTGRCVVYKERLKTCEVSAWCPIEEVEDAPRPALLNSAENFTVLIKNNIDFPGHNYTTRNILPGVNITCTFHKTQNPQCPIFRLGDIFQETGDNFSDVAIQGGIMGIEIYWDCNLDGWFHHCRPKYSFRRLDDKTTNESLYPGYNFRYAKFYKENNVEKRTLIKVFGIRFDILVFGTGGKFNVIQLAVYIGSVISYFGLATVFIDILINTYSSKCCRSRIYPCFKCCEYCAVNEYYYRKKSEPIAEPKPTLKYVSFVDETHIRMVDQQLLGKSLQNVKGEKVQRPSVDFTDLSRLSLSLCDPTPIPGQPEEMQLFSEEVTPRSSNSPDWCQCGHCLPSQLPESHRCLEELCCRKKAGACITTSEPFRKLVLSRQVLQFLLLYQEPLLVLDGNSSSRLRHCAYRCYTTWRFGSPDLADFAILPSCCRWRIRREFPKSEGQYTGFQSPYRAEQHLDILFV
pdP2X7 P96G, sequence (G1M6C4 2-595 P97G): as the sequence (G1M6C4 2-595) above, with P96G counted along it
pdP2X7 F95A, sequence (G1M6C4 2-595 F96A): as the sequence (G1M6C4 2-595) above, with F95A counted along it
hP2X1, sequence (P51575 whole entry): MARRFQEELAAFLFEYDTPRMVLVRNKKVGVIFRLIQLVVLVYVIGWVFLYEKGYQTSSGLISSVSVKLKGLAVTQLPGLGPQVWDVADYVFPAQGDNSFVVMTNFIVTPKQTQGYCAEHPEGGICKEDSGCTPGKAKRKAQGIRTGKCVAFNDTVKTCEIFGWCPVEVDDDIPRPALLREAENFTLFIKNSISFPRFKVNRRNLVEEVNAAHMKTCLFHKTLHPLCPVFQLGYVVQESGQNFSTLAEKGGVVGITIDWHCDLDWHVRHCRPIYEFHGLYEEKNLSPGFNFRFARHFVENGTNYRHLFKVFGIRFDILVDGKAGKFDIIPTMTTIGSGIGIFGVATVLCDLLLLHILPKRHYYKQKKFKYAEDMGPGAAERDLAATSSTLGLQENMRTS

C=CC[C@@H]1c2ccc(OC)c(OC)c2CN2CCc3cc4c(cc3[C@H]12)OCO4 [PSFL1191, (13R,13aS)-13-allyl-9,10-dimethoxy-5,8,13,13a-tetrahydro-6H-1,3dioxolo[4,5-g]isoquinolino[3,2-a]isoquinoline]
inhibition at 30 µM (rP2X7): 4.94 ± 1.43% | IC50 (pdP2X7): 754 ± 18 nM | apparent affinity, times lower than that of JNJ-54175446 (pdP2X7; pdP2X7): 10-20 times | inhibition at 30 µM (hP2X1): -8.35 ± 4.49% | wound healing (wound area) (P2rx7+/+ mice): did not influence the wound healing rate | inhibition rate (pdP2X7 Y295A): ≤ 50% | inhibitory effect on ATP (1 mM)-induced activation (inhibition ratio) (pdP2X7 F103A): significantly attenuated | inhibitory effect on ATP (1 mM)-induced activation (inhibition ratio) (pdP2X7 M105F [1]): significantly attenuated | inhibitory effect on ATP (1 mM)-induced activation (inhibition ratio) (pdP2X7 F95A): did not | inhibitory effect on ATP (1 mM)-induced activation (inhibition ratio) (pdP2X7 Y298F): significantly attenuated | IC50 (pdP2X7 P96G): 8060 nM | inhibition at 30 µM (mP2X7): 13.3 ± 3.04% | IC50 (pdP2X7 M105F [2]): 2060 nM | inhibition rate (pdP2X7 F103W): ≤ 50% | fold increase of inhibition compared to m7WT (mP2X7 Y108F/A312V): ~26 fold
